According to ChEMBL document CHEMBL1926592, “Synthesis and in vitro evaluation of fluorinated styryl benzazoles as amyloid-probes” (Bioorg Med Chem, 2011):
Activity calls are given as the source filed them. No cut-off for these calls is given here.

Experiments:
[1] = target: Alpha-synuclein (Homo sapiens) (UniProt P37840); assay: Binding affinity to human alpha-synuclein fibril by fluorescence intensity assay
[2] = target: T1, Amyloid-beta precursor protein (Homo sapiens, UniProt P05067); assay: Binding affinity to human amyloid beta (1 to 42) fibril by fluorescence intensity assay
T1 sequence (P05067 whole entry): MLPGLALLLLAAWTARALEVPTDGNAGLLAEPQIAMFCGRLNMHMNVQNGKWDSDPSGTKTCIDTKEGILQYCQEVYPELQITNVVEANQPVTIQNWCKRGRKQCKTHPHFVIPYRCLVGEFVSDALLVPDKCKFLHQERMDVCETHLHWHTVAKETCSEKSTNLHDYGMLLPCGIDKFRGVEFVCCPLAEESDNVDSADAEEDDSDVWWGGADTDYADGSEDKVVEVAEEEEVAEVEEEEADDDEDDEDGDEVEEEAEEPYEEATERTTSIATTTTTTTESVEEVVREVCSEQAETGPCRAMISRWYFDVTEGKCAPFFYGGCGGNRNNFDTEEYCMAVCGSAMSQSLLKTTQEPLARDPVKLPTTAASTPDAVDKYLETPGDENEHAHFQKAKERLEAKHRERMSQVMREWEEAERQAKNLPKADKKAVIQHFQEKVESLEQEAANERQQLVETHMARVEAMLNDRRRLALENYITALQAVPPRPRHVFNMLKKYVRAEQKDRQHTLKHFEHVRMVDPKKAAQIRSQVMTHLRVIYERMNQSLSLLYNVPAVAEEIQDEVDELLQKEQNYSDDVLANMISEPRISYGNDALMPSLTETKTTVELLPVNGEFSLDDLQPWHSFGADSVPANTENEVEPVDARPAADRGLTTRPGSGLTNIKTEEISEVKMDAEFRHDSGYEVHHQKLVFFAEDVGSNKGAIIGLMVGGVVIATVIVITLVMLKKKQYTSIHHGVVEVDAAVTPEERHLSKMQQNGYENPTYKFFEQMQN
In short: (§1)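 Fibrils grown from human insulin (3 mg/mL, Tris-HCl 50 mM pH 3), E. coli-expressed human α-syn (3 mg/mL, pH 7.4) or Aβ(1–42) (0.5 mg/ml, 1% NH4OH). Fibril level taken as supernatant protein depletion. Plate-reader intensity read at each ligand's maximal excitation/emission wavelengths, dye blanks subtracted. Kd from single-site saturation fit.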

[3] = target: Albumin (Bos taurus, UniProt P02769); assay: Binding affinity to bovine serum albumin by fluorescence intensity assay; format: ADME; settings: cattle, isolated protein
Sequence of Albumin (P02769 whole entry): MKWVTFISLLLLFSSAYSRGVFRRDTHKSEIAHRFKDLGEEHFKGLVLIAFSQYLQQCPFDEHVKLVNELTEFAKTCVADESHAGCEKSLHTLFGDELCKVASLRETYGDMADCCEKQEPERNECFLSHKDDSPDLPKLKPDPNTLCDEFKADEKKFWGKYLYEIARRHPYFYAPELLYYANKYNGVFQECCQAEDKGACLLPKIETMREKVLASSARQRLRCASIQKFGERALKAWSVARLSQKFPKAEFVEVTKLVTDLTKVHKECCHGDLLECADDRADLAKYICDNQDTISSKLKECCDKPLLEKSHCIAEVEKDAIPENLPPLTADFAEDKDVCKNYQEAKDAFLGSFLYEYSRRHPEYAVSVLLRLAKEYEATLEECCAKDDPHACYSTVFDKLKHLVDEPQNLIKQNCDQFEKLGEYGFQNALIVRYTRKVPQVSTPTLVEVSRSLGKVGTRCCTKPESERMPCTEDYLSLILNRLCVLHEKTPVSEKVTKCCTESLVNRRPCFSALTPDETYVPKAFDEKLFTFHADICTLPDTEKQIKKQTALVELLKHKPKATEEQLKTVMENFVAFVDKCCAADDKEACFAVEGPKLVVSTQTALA
In short: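 BSA titrated with increasing ligand concentrations in 50 mM Tris-HCl pH 7.4, in the same way as the fibril assays. Intrinsic fluorescence intensity was read on a plate reader with dye-blank background subtracted. Kd came from a single-site saturation curve fit.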

[4] = organism: Homo sapiens; assay: Binding affinity to human insulin fibril assessed as increase in intrinsic fluorescence intensity at 2.25 uM relative to equimolar monomeric specie
[5] = target: T1, Amyloid-beta precursor protein; assay: Binding affinity to human amyloid beta (1 to 42) fibril assessed as intrinsic fluorescence intensity
[6] = organism: Homo sapiens; assay: Binding affinity to human […] fibril assessed as increase in intrinsic fluorescence intensity at 2.25 uM relative to equimolar monomeric specie
[7] = Binding affinity to human insulin fibril by fluorescence intensity assay
In short: as §1, with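 “depletion. Fixed fibrils (3.5–11.35) titrated with ligand (DMSO stock diluted into 50 mM Tris-HCl pH 7.4).” for “depletion.”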

[8] = target: Alpha-synuclein (Homo sapiens) (UniProt P37840); assay: Binding affinity to human alpha-synuclein monomer expressed in Escherichia coli BL21 by fluorescence intensity assay
[9] = target: T1, Amyloid-beta precursor protein; assay: Binding affinity to human amyloid beta (1 to 42) fibril assessed as increase in intrinsic fluorescence intensity at 2.25 uM relative to equimolar monomeric specie
[10] = organism: Homo sapiens; assay: Binding affinity to human […] fibril assessed as intrinsic fluorescence intensity
[11] = target: Insulin (Homo sapiens) (UniProt P01308); assay: Binding affinity to human insulin monomer by fluorescence intensity assay
Sequence of Insulin (Homo sapiens) (P01308 whole entry): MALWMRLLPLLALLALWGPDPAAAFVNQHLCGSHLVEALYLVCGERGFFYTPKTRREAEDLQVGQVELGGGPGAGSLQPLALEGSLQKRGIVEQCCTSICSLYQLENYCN

[12] = target: T1, Amyloid-beta precursor protein; assay: Binding affinity to human amyloid beta (1 to 42) monomer by fluorescence intensity assay
[13] = organism: Homo sapiens; assay: Binding affinity to human insulin fibril assessed as intrinsic fluorescence intensity

Structure (SMILES)	Kd [1]	Kd [2]	Activity [3]	fold change (FC) [4]	Activity [5]	fold change (FC) [6]	Kd [7]	Activity [8]	fold change (FC) [9]	Activity [10]	Activity [11]	Activity [12]	Activity [13]
CN(CCF)c1ccc(/C=C/c2nc3ccccc3n2C)cc1	1.81 µM⁻¹	5.19 µM⁻¹	Not Active	3.63	Active	2.23	1.22 µM⁻¹	inactive	5.17	Active	inactive	inactive	Active
CN(CCF)c1ccc(/C=C/c2nc3ccccc3o2)cc1	3.24 µM⁻¹	4.48 µM⁻¹	Not Active	1.98	Active	1.98	2.28 µM⁻¹	inactive	2.69	Active	inactive	inactive	Active
CN(CCF)c1ccc(/C=C\c2nc3ccccc3[nH]2)cc1			Not Active		Active			inactive		Active	inactive	inactive	Active
CN(CCF)c1ccc(/C=C/c2nc3ccccc3[nH]2)cc1	3.31 µM⁻¹	3.63 µM⁻¹	Not Active	2.49	Active	4.5	1.54 µM⁻¹	inactive	2.71	Active	inactive	inactive	Active
CN(CCF)c1ccc(/C=C\c2nc3ccccc3s2)cc1	7.35 µM⁻¹	23.96 µM⁻¹	Not Active	2.98	Active	9.48	8.59 µM⁻¹	inactive	11.3	Active	inactive	inactive	Active
CN(CCF)c1ccc(/C=C/c2nc3ccccc3s2)cc1	1.38 µM⁻¹	10.67 µM⁻¹	Not Active	3.3	Active	4.48	1.79 µM⁻¹	inactive	7.41	Active	inactive	inactive	Active
Cc1ccc2c(c1)sc(-c1ccc(N(C)C)cc1)[n+]2C.[Cl-] [THIOFLAVIN T]							2.54 µM⁻¹						
CN(CCF)c1ccc(/C=C\c2nc3ccccc3n2C)cc1	1.85 µM⁻¹	3.52 µM⁻¹	Not Active	2.84	Active	2.84	3.86 µM⁻¹	inactive	5.9	Active	inactive	inactive	Active
CN(CCF)c1ccc(/C=C\c2nc3ccccc3o2)cc1	7.43 µM⁻¹	5.99 µM⁻¹	Not Active	1.6	Active	1.63	3.24 µM⁻¹	inactive	1.28	Active	inactive	inactive	Active
